Results from ChEMBL document CHEMBL5058577, “EUbOPEN Chemogenomics Library 2 (Multiplex)” (2022).

System: HEK-293T
Assay: Multiplex assay against HEK293T
Assay type: toxicity, cell-based
Conditions: human
Outline: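 Live cells were stained at seeding with Hoechst33342, BioTracker Green Microtubule Cytoskeleton Dye, MitoTracker Red and Annexin V Alexa Fluor 680. Following compound addition, they were imaged on a CQ1 microscope at 37°C and 5% CO2 and gated by CellPathfinder machine learning into Hoechst high-intensity objects or normal cells, with normal cells split into healthy, pyknosed or fragmented nuclei and pyknosed cells into mitotic or apoptotic. Tubulin, mitochondrial-mass and membrane-permeability phenotypes are per cents of healthy-nucleus cells.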

[1] = 12 h, 1 µM, compound concentration 1 uM, replicate 1
[2] = 12 h, 1 µM, compound concentration 1 uM, replicate 2
[3] = 12 h, 10 µM, compound concentration 10 uM, replicate 1
[4] = 12 h, 10 µM, compound concentration 10 uM, replicate 2
[5] = 24 h, 1 µM, compound concentration 1 uM, replicate 1
[6] = 24 h, 1 µM, compound concentration 1 uM, replicate 2
[7] = 24 h, 10 µM, compound concentration 10 uM, replicate 1
[8] = 24 h, 10 µM, compound concentration 10 uM, replicate 2
[9] = 48 h, 1 µM, compound concentration 1 uM, replicate 1
[10] = 48 h, 1 µM, compound concentration 1 uM, replicate 2
[11] = 48 h, 10 µM, compound concentration 10 uM, replicate 1
[12] = 48 h, 10 µM, compound concentration 10 uM, replicate 2

In the case of Cc1ccccc1C(=O)Nc1ccc(C(=O)N2CCCC(N(C)C)c3ccccc32)cc1.Cl (centres undefined), the “Population Apoptotic (%)” value [1] is reported as 18%, the “Population Fragmented Nuclei (%)” value [1] is reported as 6% and the “Population Healthy Nuclei (%)” value [1] is reported as 80%. For the same molecule, the “Population Hoechst High Intensity Objects (%)” value [1] was 8%, the “Population Membrane Permeable-Phenotype (%)” value [1] was 0% and the “Population Mitochondria Different-Phenotype (%)” value [1] was 51%. The “Population Mitotic Cells (%)” value [1] was 81%, the “Population Normal (%)” value [1] was 91% and the “Population Pyknosed Nuclei (%)” value [1] was 12%. The “Population Tubulin-Different-Phenotype (%)” value [1] was 33%, the “Total Cell Count” value [1] was 519 and the “Population Apoptotic (%)” value [2] was 53%. For the same molecule, the “Population Fragmented Nuclei (%)” value [2] was 5%, the “Population Healthy Nuclei (%)” value [2] was 79% and the “Population Hoechst High Intensity Objects (%)” value [2] was 6%. For the same molecule, the “Population Mitochondria Different-Phenotype (%)” value [2] was 72%, the “Population Mitotic Cells (%)” value [2] was 46% and the “Population Normal (%)” value [2] was 93%. The “Population Pyknosed Nuclei (%)” value [2] was 14%, the “Population Tubulin-Different-Phenotype (%)” value [2] was 29% and the “Total Cell Count” value [2] was 412. For the same molecule, the “Population Apoptotic (%)” value [3] was 53%, the “Population Fragmented Nuclei (%)” value [3] was 6% and the “Population Healthy Nuclei (%)” value [3] was 70%. The “Population Hoechst High Intensity Objects (%)” value [3] was 8%, the “Population Membrane Permeable-Phenotype (%)” value [3] was 0% and the “Population Mitochondria Different-Phenotype (%)” value [3] was 74%. The “Population Mitotic Cells (%)” value [3] was 46%, the “Population Normal (%)” value [3] was 91% and the “Population Pyknosed Nuclei (%)” value [3] was 22%. The “Population Tubulin-Different-Phenotype (%)” value [3] was 60%, the “Total Cell Count” value [3] was 233 and the “Population Apoptotic (%)” value [4] was 64%. The “Population Fragmented Nuclei (%)” value [4] was 8%, the “Population Healthy Nuclei (%)” value [4] was 72% and the “Population Hoechst High Intensity Objects (%)” value [4] was 15%. For the same molecule, the “Population Mitochondria Different-Phenotype (%)” value [4] was 82%, the “Population Mitotic Cells (%)” value [4] was 35% and the “Population Normal (%)” value [4] was 84%. For the same molecule, the “Population Pyknosed Nuclei (%)” value [4] was 18%, the “Population Tubulin-Different-Phenotype (%)” value [4] was 61% and the “Total Cell Count” value [4] was 285. For the same molecule, the “Population Apoptotic (%)” value [5] was 31%, the “Population Fragmented Nuclei (%)” value [5] was 11% and the “Population Healthy Nuclei (%)” value [5] was 79%. The “Population Hoechst High Intensity Objects (%)” value [5] was 5%, the “Population Membrane Permeable-Phenotype (%)” value [5] was 0% and the “Population Mitochondria Different-Phenotype (%)” value [5] was 28%. The “Population Mitotic Cells (%)” value [5] was 68%, the “Population Normal (%)” value [5] was 94% and the “Population Pyknosed Nuclei (%)” value [5] was 8%. For the same molecule, the “Population Tubulin-Different-Phenotype (%)” value [5] was 17%, the “Total Cell Count” value [5] was 727 and the “Population Apoptotic (%)” value [6] was 30%. For the same molecule, the “Population Fragmented Nuclei (%)” value [6] was 5%, the “Population Healthy Nuclei (%)” value [6] was 83% and the “Population Hoechst High Intensity Objects (%)” value [6] was 4%. The “Population Mitochondria Different-Phenotype (%)” value [6] was 52%, the “Population Mitotic Cells (%)” value [6] was 69% and the “Population Normal (%)” value [6] was 95%. The “Population Pyknosed Nuclei (%)” value [6] was 11%, the “Population Tubulin-Different-Phenotype (%)” value [6] was 19% and the “Total Cell Count” value [6] was 567. For the same molecule, the “Population Apoptotic (%)” value [7] was 41%, the “Population Fragmented Nuclei (%)” value [7] was 8% and the “Population Healthy Nuclei (%)” value [7] was 70%. For the same molecule, the “Population Hoechst High Intensity Objects (%)” value [7] was 7%, the “Population Membrane Permeable-Phenotype (%)” value [7] was 0% and the “Population Mitochondria Different-Phenotype (%)” value [7] was 71%. The “Population Mitotic Cells (%)” value [7] was 58%, the “Population Normal (%)” value [7] was 92% and the “Population Pyknosed Nuclei (%)” value [7] was 21%. For the same molecule, the “Population Tubulin-Different-Phenotype (%)” value [7] was 46%, the “Total Cell Count” value [7] was 268 and the “Population Apoptotic (%)” value [8] was 44%. The “Population Fragmented Nuclei (%)” value [8] was 7%, the “Population Healthy Nuclei (%)” value [8] was 73% and the “Population Hoechst High Intensity Objects (%)” value [8] was 14%. The “Population Mitochondria Different-Phenotype (%)” value [8] was 83%, the “Population Mitotic Cells (%)” value [8] was 55% and the “Population Normal (%)” value [8] was 85%. For the same molecule, the “Population Pyknosed Nuclei (%)” value [8] was 18%, the “Total Cell Count” value [8] was 285 and the “Population Apoptotic (%)” value [9] was 13%. For the same molecule, the “Population Fragmented Nuclei (%)” value [9] was 13%, the “Population Healthy Nuclei (%)” value [9] was 78% and the “Population Hoechst High Intensity Objects (%)” value [9] was 2%. The “Population Membrane Permeable-Phenotype (%)” value [9] was 1%, the “Population Mitochondria Different-Phenotype (%)” value [9] was 24% and the “Population Mitotic Cells (%)” value [9] was 86%. For the same molecule, the “Population Normal (%)” value [9] was 97%, the “Population Pyknosed Nuclei (%)” value [9] was 8% and the “Population Tubulin-Different-Phenotype (%)” value [9] was 17%. The “Total Cell Count” value [9] was 1095, the “Population Apoptotic (%)” value [10] was 34% and the “Population Fragmented Nuclei (%)” value [10] was 10%. The “Population Healthy Nuclei (%)” value [10] was 82%, the “Population Hoechst High Intensity Objects (%)” value [10] was 4% and the “Population Membrane Permeable-Phenotype (%)” value [10] was 0%. For the same molecule, the “Population Mitochondria Different-Phenotype (%)” value [10] was 30%, the “Population Mitotic Cells (%)” value [10] was 65% and the “Population Normal (%)” value [10] was 95%. For the same molecule, the “Population Pyknosed Nuclei (%)” value [10] was 6%, the “Population Tubulin-Different-Phenotype (%)” value [10] was 14% and the “Total Cell Count” value [10] was 722. For the same molecule, the “Population Apoptotic (%)” value [11] was 55%, the “Population Fragmented Nuclei (%)” value [11] was 10% and the “Population Healthy Nuclei (%)” value [11] was 69%. The “Population Hoechst High Intensity Objects (%)” value [11] was 6%, the “Population Membrane Permeable-Phenotype (%)” value [11] was 0% and the “Population Mitochondria Different-Phenotype (%)” value [11] was 69%. For the same molecule, the “Population Mitotic Cells (%)” value [11] was 44%, the “Population Normal (%)” value [11] was 93% and the “Population Pyknosed Nuclei (%)” value [11] was 20%. For the same molecule, the “Population Tubulin-Different-Phenotype (%)” value [11] was 49%, the “Total Cell Count” value [11] was 283 and the “Population Apoptotic (%)” value [12] was 63%. For the same molecule, the “Population Fragmented Nuclei (%)” value [12] was 9%, the “Population Healthy Nuclei (%)” value [12] was 77% and the “Population Mitochondria Different-Phenotype (%)” value [12] was 72%. For the same molecule, the “Population Mitotic Cells (%)” value [12] was 36%, the “Population Pyknosed Nuclei (%)” value [12] was 12% and the “Population Tubulin-Different-Phenotype (%)” value [12] was 41%. The “Total Cell Count” value [12] was 314.
